Test [1] deals with 5-hydroxytryptamine receptor 6 (Homo sapiens, UniProt P50406). Kind of test: Binding affinity towards 5-hydroxytryptamine 6 receptor using [3H]- LSD as radioligand. An outline of the steps:
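Membranes from HEK293 cells expressing recombinant human 5-HT6 receptor. Displacement of [3H]LSD binding measured; IC50 derived.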

Test [2] can be described thus: Apparent dissociation constant was determined. An outline of the steps: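 Human 5-HT6 receptor expressed in HEK293 cells with coexpressed Gα15, read out as 5-HT-stimulated Ca2+ mobilization. 5-HT EC50 was measured without antagonist and with increasing antagonist concentrations. Dose ratio is EC50 with antagonist divided by EC50 for 5-HT alone. Schild plot of log(dose ratio − 1) vs −log[antagonist]. Triplicate points; experiment repeated at least twice.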

In test [3] the target is Cytochrome P450 2C9 (Homo sapiens, UniProt P11712). Kind of test: Inhibition of recombinant human Cytochrome P450 2C9. The format is ADME. The essentials:
(§1)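 Recombinant human CYP enzymes with fluorogenic substrates. CYP1A2: 3-cyano-7-ethoxycoumarin deethylation. CYP2C9: 7-methoxy-4-trifluoromethylcoumarin dealkylation. CYP2D6: 3-[2-(N,N-diethyl-N-methylamino)ethyl]-7-methoxy-4-methylcoumarin demethylation. CYP3A4: benzoylresorufin or 7-benzyloxy-4-trifluoromethylcoumarin dealkylation, tested separately. IC50 for metabolism inhibition reported as mean ± SEM (n = 7).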

The target of test [4] is Cytochrome P450 2D6 (Homo sapiens, UniProt P10635). Kind of test: Inhibition of recombinant human Cytochrome P450 2D6. The format is ADME. An outline of the steps: as §1
Sequence of Cytochrome P450 2D6 (P10635 whole entry): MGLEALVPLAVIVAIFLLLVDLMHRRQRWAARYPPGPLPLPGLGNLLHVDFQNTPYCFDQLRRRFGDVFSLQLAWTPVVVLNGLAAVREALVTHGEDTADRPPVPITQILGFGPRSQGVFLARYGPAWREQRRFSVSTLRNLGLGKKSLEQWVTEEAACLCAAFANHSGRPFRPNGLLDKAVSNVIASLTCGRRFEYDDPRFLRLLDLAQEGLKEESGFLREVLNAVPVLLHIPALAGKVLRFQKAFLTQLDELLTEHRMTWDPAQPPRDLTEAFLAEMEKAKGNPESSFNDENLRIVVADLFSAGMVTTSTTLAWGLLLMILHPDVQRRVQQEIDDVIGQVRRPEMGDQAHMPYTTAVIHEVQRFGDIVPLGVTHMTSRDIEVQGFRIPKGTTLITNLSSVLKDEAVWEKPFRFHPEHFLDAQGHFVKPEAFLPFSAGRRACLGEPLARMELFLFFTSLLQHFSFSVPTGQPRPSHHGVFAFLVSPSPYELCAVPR
Test [5] addresses T1, Cytochrome P450 1A2 (Homo sapiens, UniProt P05177).
T1 sequence (P05177 whole entry): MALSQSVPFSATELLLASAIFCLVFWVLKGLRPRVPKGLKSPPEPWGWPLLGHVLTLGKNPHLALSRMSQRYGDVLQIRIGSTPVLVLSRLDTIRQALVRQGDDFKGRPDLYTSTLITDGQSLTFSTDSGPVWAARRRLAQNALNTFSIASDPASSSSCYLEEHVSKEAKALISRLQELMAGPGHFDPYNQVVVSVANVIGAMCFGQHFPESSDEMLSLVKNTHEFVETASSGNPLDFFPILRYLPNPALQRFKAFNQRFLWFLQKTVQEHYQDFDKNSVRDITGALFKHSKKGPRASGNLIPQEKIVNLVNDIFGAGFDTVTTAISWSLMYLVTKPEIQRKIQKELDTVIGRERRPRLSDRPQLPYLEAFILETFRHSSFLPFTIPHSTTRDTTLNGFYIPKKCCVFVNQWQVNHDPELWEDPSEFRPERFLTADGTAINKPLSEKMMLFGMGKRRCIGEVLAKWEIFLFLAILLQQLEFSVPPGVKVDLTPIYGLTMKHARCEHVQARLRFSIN
Nature of the test: Inhibition of recombinant human Cytochrome P450 1A2. The format is ADME. The essentials:
as §1

The target in test [6] is T2, Cytochrome P450 3A4 (Homo sapiens, UniProt P08684). Kind of test: Inhibition of recombinant human Cytochrome P450 3A4 with BFC. In kind it is ADME. An outline of the steps: as §1
T2 sequence (P08684 whole entry): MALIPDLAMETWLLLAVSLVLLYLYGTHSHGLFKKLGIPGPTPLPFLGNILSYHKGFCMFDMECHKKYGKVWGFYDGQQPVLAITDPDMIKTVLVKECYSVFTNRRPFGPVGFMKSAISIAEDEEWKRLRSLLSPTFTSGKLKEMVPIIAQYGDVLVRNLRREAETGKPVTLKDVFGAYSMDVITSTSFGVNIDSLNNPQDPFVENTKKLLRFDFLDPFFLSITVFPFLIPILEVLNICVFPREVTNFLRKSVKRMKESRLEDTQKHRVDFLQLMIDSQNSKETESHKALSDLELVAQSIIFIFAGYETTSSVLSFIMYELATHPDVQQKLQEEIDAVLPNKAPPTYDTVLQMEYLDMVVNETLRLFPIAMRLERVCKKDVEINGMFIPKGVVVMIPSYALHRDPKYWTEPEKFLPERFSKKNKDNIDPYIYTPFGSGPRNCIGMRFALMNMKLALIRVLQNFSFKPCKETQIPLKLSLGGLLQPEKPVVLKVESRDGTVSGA
In test [7] the target is T2, Cytochrome P450 3A4. Kind of test: Inhibition of recombinant human Cytochrome P450 3A4 with BzRes. The format is ADME. The essentials:
as §1

Test [8] addresses Cytochrome P450 2C19 (Homo sapiens) (UniProt P33261). Kind of test: Inhibition of recombinant human Cytochrome P450 2C19.

Sequence of 5-hydroxytryptamine receptor 6 (P50406 whole entry): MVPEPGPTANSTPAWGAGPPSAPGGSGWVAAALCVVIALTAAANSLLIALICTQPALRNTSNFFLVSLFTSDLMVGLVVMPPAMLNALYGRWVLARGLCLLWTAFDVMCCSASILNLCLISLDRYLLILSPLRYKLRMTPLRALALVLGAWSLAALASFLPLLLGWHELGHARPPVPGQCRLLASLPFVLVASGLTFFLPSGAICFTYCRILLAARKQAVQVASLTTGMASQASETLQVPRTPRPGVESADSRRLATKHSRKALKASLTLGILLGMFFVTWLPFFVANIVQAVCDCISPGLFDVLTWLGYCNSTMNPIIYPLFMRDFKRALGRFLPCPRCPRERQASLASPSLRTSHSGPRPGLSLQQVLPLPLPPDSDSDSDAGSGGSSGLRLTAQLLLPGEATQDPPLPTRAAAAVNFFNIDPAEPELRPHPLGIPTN
Sequence of Cytochrome P450 2C19 (Homo sapiens) (P33261 whole entry, looked up): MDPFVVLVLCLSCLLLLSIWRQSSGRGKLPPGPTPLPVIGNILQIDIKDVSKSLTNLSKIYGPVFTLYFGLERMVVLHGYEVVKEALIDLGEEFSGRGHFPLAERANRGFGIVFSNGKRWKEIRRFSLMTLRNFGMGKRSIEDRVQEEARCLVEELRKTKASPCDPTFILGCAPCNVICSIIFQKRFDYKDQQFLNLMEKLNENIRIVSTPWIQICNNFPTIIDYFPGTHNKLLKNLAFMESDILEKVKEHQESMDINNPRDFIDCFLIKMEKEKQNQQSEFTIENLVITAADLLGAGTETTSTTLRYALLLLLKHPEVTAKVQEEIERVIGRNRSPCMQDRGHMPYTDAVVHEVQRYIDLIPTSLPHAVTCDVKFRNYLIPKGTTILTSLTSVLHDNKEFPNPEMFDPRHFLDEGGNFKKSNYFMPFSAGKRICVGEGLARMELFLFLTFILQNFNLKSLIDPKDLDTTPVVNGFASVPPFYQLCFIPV
Sequence of Cytochrome P450 2C9 (P11712 whole entry): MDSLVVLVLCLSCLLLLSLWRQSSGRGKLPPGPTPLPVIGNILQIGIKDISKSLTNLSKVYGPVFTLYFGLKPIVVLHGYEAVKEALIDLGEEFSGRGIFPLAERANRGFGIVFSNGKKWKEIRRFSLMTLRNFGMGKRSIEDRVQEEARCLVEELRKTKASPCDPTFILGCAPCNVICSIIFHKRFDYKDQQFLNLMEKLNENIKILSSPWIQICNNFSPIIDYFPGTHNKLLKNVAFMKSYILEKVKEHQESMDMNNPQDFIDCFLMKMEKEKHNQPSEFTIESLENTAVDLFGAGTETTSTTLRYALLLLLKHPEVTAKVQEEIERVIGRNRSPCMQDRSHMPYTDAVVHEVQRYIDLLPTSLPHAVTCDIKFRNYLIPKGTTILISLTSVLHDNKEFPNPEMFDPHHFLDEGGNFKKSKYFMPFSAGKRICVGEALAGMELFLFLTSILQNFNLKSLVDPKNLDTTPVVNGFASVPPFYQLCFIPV

What is called IC50 is the midpoint of a concentration-inhibition curve. In the case of `CNc1cc(NS(=O)(=O)c2ccc(N)cc2)nc(NC)n1`, in test [1], the IC50 amounted to 26.3 nM.
In turn, `CSc1nc2ccccn2c(=N)c1S(=O)(=O)c1ccc2ccccc2c1` showed an IC50 in test [1] of 79.2 nM.
For the molecule `CSc1nc2ccccn2c(=N)c1S(=O)(=O)c1ccccc1`, the IC50 in test [1] is 4 nM; in test [3] it was 24200 nM; in test [4], above 40000 nM; in test [5], above 40000 nM; in test [6], above 40000 nM; in test [7], above 40000 nM. The IC50 in test [8] came to 860 nM. The Kd in test [2] worked out at 4.7 nM.
As to `CSc1nc2ccc(F)cn2c(=N)c1S(=O)(=O)c1ccccc1`, the IC50 in test [1] is 87.6 nM.
In turn, `CCc1ccn2c(=N)c(S(=O)(=O)c3ccccc3)c(SC)nc2c1` displayed an IC50 in test [1] of 70.1 nM.
The same measure, in the same setting: the same measure for `N#C/C(=C\Nc1ccccn1)S(=O)(=O)c1ccccc1`: 524 nM; for `CSc1nc2c3ccccc3ccn2c(=N)c1S(=O)(=O)c1ccccc1`: 68.9 nM.
The same measure, in the same setting: the same measure for `CSc1nc2c(Br)cc(C)cn2c(=N)c1S(=O)(=O)c1ccccc1`: 269 nM; for `CCCS(=O)(=O)c1c(SC)nc2ccccn2c1=N`: 3580 nM.
